Source: PMC7127737 (Bioorganic & Medicinal Chemistry Letters, 2008)

Columns and labels:
[1] = target: T1, human CpA (Homo sapiens, UniProt P15085); assay: Inhibition of recombinant human CpA, fluorescence assay; assay type: biochemical; conditions: for more potent inhibition of CpA relative to 1a: compared with 1a; for selectivity for ACE2 versus CpA: ratio of Ki Apps CpA/ACE2
T1 sequence (P15085 111-419): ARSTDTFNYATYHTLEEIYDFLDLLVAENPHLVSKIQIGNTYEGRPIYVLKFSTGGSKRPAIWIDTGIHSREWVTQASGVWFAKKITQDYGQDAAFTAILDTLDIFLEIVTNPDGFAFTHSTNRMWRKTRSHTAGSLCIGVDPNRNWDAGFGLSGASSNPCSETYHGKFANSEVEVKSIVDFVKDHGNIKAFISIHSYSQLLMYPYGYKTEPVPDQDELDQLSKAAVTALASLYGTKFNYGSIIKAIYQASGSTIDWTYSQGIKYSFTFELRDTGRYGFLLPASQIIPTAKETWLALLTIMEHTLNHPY
Procedure, shortened: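 Recombinant human CpA (37 nM) was run with 30 μM Abz-Gly-Gly-Nph-OH, and recombinant human ACE2 (0.4 nM) with 30 μM MCA-Tyr-Val-Ala-Asp-Ala-Pro-Lys(DNP)-OH. Both used 50 mM Hepes pH 7.5, 1 μM Zn(OAc)2, 100 μM TCEP, 300 μM CHAPS and 300 mM NaCl. Compound was pre-incubated before substrate; read-out was fluorescence. Ki App is the mean of ≥2 assays; selectivity is the CpA/ACE2 Ki App ratio.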

[2] = target: human ACE (Homo sapiens, UniProt P12821); assay: Inhibition of recombinant human ACE, fluorescence assay; assay type: biochemical; conditions: ratio of Ki Apps ACE/ACE2
Procedure, shortened: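 Buffer: 50 mM Hepes, 300 mM NaCl, 300 μM CHAPS, 1 μM Zn(OAc)2, 100 μM TCEP, pH 7.5. Thiols were diluted from 10 mM stocks in 50% aqueous acetonitrile and pre-incubated before substrate addition. Values are means of ≥2 assays.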

[3] = target: human NEP (Homo sapiens, UniProt P08473); assay: Inhibition of recombinant human NEP, fluorescence assay; assay type: biochemical; conditions: ratio of Ki Apps NEP/ACE2
Procedure, shortened: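 Fluorescence protease assays, both in 50 mM Hepes pH 7.5 with 1 μM Zn(OAc)2, 100 μM TCEP, 300 μM CHAPS and 300 mM NaCl. NEP: recombinant human enzyme (0.15 nM) with 2 μM FAM-[…]TAMRA)-NH2. ACE2: recombinant human enzyme (0.4 nM) with 30 μM MCA-Tyr-Val-Ala-Asp-Ala-Pro-Lys(DNP)-OH. Compound was pre-incubated before substrate. Ki App is the mean of ≥2 assays; the NEP/ACE2 ratio gives selectivity.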

[4] = system: ACE2; conditions: read-out: ACE2 IC50; reversible inhibitor; cited from earlier work

Sequence of human ACE (P12821 30-1306): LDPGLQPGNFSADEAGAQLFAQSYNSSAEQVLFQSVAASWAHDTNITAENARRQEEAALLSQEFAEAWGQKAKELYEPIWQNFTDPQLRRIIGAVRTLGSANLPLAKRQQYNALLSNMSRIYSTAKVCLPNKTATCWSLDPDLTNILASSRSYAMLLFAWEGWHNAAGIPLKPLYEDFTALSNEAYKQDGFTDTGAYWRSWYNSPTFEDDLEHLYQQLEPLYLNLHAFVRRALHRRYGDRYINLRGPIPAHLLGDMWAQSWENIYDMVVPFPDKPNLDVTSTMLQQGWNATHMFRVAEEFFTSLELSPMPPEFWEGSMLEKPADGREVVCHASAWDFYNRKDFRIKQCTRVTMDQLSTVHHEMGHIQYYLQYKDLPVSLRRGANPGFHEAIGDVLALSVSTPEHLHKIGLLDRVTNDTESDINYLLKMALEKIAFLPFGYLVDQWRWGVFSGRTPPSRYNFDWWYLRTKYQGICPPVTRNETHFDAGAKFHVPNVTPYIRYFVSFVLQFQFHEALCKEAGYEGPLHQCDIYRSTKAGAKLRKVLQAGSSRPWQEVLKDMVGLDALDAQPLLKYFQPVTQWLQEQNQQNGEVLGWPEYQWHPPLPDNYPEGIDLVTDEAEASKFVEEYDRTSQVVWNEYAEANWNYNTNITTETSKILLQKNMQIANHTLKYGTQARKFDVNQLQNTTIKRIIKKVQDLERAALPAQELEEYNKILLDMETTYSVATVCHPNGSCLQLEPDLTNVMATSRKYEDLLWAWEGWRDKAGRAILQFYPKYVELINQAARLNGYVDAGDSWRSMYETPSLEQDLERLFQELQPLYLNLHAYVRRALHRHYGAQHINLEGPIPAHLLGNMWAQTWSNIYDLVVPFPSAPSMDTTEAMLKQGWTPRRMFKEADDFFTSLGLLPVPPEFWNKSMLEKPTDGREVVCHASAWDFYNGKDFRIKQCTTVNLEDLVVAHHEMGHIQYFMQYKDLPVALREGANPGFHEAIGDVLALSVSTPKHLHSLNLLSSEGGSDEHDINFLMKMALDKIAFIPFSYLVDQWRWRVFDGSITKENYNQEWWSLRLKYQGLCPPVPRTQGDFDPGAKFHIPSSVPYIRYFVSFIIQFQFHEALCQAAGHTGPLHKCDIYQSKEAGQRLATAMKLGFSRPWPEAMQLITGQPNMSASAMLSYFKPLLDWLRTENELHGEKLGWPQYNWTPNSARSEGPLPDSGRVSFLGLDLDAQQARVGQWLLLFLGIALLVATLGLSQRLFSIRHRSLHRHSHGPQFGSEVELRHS
Sequence of human NEP (P08473 whole entry): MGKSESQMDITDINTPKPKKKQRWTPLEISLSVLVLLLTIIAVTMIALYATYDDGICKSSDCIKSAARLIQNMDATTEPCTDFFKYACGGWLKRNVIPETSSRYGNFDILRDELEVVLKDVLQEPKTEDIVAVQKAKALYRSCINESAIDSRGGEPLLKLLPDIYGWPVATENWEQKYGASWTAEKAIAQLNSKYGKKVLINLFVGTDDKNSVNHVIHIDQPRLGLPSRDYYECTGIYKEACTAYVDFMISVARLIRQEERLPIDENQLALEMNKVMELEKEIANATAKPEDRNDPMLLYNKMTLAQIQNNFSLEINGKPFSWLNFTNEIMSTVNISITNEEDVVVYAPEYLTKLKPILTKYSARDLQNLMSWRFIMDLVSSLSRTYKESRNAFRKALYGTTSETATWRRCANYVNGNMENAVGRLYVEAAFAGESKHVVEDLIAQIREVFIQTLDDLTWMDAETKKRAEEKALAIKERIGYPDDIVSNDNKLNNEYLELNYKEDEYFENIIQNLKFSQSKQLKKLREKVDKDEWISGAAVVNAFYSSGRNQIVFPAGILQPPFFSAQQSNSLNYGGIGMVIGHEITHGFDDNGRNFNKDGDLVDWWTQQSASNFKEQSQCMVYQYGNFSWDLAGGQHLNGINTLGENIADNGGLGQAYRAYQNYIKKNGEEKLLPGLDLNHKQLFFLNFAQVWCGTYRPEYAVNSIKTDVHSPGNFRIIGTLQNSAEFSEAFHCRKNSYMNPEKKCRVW

Row | SMILES | more potent inhibition of CpA relative to 1a [1] [fold] | selectivity for ACE2 versus ACE [2] [fold] | selectivity for ACE2 versus CpA [1] [fold] | selectivity for ACE2 versus NEP [3] [fold] | IC50 [4] [nM]
1 | CC[C@@H](C)[C@H](S)C(=O)N[C@@H](Cc1ccccc1)C(=O)O [1d, N-[(2S,3R)-2-Mercapto-3-methylpentanoyl]-L-phenylalanine] | > 10 | – | – | – | –
2 | CC[C@@H](C)[C@H](S)C(=O)N[C@@H](Cc1ccc(O)cc1)C(=O)O [1e, N-[(2S,3R)-2-Mercapto-3-methylpentanoyl]-L-tyrosine] | > 10 | – | – | – | –
3 | CC[C@@H](C)[C@H](S)C(=O)N[C@@H](Cc1cccc2ccccc12)C(=O)O [1f, N-[(2S,3R)-2-Mercapto-3-methylpentanoyl]-3-(1-naphthalenyl)-L-alanine] | – | > 100 | > 100 | – | –
4 | CC[C@@H](C)[C@H](S)C(=O)N[C@@H](Cc1ccc2ccccc2c1)C(=O)O [1g, N-[(2S,3R)-2-Mercapto-3-methylpentanoyl]-3-(2-naphthalenyl)-L-alanine] | – | > 100 | > 100 | – | –
5 | CC[C@@H](C)[C@H](S)C(=O)N[C@@H](Cc1ccccc1Oc1ccccc1)C(=O)O [1j, N-[(2S,3R)-2-Mercapto-3-methylpentanoyl]-2-(phenyloxy)-L-phenylalanine] | – | > 100 | > 100 | – | –
6 | CC[C@@H](C)[C@H](S)C(=O)N[C@@H](Cc1cccc(Oc2ccccc2)c1)C(=O)O [1k, N-[(2S,3R)-2-Mercapto-3-methylpentanoyl]-3-(phenyloxy)-L-phenylalanine] | – | > 100 | > 100 | 14 | –
7 | CC[C@@H](C)[C@H](S)C(=O)N[C@@H](Cc1ccc(Oc2ccccc2)cc1)C(=O)O [1l, N-[(2S,3R)-2-Mercapto-3-methylpentanoyl]-O-phenyl-L-tyrosine] | – | > 100 | > 100 | 5 | –
8 | CC[C@@H](C)[C@H](S)C(=O)N[C@@H](Cc1ccc(OCc2ccc(F)c(F)c2)cc1)C(=O)O [1r, O-[(3,4-Difluorophenyl)methyl]-N-[(2S,3R)-2-mercapto-3-methylpentanoyl]-L-tyrosine] | – | > 750 | > 750 | > 750 | –
9 | CC(C)C[C@H](N[C@@H](Cc1cncn1Cc1cc(Cl)cc(Cl)c1)C(=O)O)C(=O)O [MLN-4760] | – | – | – | – | 0.44
